Calls of active or inactive are those of the source. No cut-off for these calls is given here.
Tests used:
[1] = tested on: Human immunodeficiency virus 1; assay: Antiviral activity against HIV-1 NL 4-3 infected in MT4 cells assessed as inhibition of virus-induced cytopathic effect; assay type: functional, organism-based; conditions: Human immunodeficiency virus 1, NL 4-3, MT4
Summary of the method: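 HIV-1 NL4-3-infected MT-4 cultures; run per a prior method with minor changes. The read-out is protection of cells from virus-induced cytopathic effect. EC50 is the concentration giving 50% protection, derived by curve fitting.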

[2] = Selectivity index, ratio of CC50 for human MT4 cells to EC50 for HIV-1 NL 4-3 infected in MT4 cells; assay type: toxicity, cell-based; conditions: read-out: Ratio CC50/EC50
[3] = Inhibition of XBP1 mRNA splicing (unknown origin) expressed in mouse B16-F10-XBP1-DBD-luc cells incubated for 8 hrs by luciferase reporter gene assay; assay type: cell-based
[4] = molecular target: Nuclear factor NF-kappa-B complex (Homo sapiens) (UniProt Q00653+P19838+Q04206); assay: Inhibition of TNFalpha-stimulated NF-kappaB signaling (unknown origin) expressed in HEK293 cells by luciferase reporter gene assay; assay type: cell-based
[5] = molecular target: T1, Tyrosine-protein phosphatase non-receptor type 1 (Homo sapiens) (UniProt P18031); assay: Inhibition of PTP1B (unknown origin)
T1 sequence (whole entry): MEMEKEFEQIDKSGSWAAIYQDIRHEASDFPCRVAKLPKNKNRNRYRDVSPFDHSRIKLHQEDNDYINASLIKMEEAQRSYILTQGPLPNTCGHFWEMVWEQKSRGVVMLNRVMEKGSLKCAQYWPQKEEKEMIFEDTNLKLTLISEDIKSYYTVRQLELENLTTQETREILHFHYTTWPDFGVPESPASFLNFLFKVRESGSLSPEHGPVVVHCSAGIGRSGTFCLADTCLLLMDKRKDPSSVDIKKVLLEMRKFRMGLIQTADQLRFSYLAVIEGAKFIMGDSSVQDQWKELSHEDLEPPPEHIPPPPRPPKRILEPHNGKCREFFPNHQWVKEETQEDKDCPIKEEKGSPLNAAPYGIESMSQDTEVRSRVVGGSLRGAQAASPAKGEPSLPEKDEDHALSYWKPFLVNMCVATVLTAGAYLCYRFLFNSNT

Nuclear factor NF-kappa-B complex (Homo sapiens), sequence (P19838 whole entry, looked up): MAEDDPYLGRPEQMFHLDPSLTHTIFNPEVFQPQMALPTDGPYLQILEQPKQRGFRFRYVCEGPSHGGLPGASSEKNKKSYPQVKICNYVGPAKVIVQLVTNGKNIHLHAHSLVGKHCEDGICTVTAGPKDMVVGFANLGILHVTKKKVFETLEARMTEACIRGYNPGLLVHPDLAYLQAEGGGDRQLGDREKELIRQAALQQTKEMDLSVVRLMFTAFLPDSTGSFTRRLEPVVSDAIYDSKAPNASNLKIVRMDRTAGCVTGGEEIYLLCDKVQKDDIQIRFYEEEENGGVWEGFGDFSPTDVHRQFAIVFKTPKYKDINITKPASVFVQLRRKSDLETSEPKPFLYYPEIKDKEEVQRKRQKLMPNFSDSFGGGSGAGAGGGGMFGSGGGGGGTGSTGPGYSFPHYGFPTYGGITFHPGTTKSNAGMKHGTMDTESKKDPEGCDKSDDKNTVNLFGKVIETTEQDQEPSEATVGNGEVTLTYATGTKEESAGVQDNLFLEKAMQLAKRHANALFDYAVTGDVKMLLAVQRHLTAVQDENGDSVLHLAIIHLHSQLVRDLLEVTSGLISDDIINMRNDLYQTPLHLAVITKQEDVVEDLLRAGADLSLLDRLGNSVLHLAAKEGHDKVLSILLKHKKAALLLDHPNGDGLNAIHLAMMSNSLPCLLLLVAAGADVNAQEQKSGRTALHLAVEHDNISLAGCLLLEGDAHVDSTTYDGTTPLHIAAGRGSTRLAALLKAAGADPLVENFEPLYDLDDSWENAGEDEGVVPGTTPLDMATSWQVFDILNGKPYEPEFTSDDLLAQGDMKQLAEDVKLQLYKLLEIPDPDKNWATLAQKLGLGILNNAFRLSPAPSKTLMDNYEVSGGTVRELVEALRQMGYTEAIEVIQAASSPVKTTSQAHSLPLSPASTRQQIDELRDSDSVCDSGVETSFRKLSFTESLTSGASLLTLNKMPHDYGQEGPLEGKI
Nuclear factor NF-kappa-B complex (Homo sapiens), sequence (Q00653 whole entry, looked up): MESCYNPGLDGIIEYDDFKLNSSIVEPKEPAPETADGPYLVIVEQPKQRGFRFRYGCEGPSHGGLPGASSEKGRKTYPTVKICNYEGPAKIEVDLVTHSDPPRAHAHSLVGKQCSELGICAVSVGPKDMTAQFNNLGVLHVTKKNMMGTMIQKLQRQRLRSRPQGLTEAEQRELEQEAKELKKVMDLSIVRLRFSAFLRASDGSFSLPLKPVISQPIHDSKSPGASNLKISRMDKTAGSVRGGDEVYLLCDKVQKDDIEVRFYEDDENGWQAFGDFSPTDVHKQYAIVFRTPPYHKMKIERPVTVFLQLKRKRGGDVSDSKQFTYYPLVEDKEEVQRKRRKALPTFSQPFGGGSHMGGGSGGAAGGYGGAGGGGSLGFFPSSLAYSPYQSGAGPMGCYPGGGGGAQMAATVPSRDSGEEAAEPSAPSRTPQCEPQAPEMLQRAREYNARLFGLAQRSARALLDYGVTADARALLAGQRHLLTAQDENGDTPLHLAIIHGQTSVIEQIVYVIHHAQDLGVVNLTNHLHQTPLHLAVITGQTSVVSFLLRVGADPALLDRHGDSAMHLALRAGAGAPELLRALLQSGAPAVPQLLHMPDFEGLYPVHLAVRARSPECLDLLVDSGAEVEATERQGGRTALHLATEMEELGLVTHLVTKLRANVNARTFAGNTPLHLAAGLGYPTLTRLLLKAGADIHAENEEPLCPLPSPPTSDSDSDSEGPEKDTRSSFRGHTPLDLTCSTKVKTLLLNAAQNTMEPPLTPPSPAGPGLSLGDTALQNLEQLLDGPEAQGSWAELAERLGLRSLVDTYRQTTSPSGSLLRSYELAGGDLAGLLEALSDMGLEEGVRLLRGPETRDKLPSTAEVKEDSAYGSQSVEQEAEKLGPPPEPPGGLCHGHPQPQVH
Nuclear factor NF-kappa-B complex (Homo sapiens), sequence (Q04206 whole entry, looked up): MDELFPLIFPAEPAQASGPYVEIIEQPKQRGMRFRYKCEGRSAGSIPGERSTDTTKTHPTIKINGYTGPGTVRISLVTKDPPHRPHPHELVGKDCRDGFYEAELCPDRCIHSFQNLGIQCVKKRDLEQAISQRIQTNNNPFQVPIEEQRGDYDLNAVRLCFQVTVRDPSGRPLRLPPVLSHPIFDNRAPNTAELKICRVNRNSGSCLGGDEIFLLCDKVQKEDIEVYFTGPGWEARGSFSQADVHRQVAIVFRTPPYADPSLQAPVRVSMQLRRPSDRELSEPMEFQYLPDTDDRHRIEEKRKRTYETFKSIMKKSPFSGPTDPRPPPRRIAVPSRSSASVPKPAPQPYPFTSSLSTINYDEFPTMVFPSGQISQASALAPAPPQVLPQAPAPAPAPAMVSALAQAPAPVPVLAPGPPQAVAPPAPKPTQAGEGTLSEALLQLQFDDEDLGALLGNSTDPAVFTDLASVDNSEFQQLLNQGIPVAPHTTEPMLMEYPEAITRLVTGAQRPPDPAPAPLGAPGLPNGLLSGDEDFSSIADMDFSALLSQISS

Row | Structure (SMILES) | EC50 [1] [µM] | selectivity ratio [2] | inhibition [3] | inhibition [4] | inhibition [5]
1 | CC1=C2[C@H]3O[C@]34CC[C@@H]3C(C)(C)CC[C@H](O)[C@@]3(C)[C@@H]4C[C@H]2OC1=O | 7.4 | 10.3 | – | – | –
2 | C[C@@]12CCC(=O)[C@@](C)(CO)[C@H]1CC[C@@]13CC[C@@H](C[C@H]12)[C@](O)(CO)C3 | – | – | inactive | inactive | inactive
3 | C=C[C@@]1(C)C=C2CC[C@@H]3C(C)(C)[C@H](OC(C)=O)CC[C@@]3(C)[C@@H]2C[C@@H]1O | – | – | inactive | inactive | inactive
4 | C=C[C@@]1(C)C=C2CC[C@H]3[C@@](C)(CC[C@@H](OC(C)=O)[C@]3(C)C(=O)O)[C@@H]2C[C@@H]1O | – | – | inactive | inactive | inactive
5 | C=C1C[C@@]23CC[C@@H]4C(C)(C)C(=O)CC[C@@]4(C)[C@@H]2C[C@@H]1C[C@H]3O | – | – | inactive | inactive | inactive
6 | CC(=O)O[C@H]1C2=C(C[C@H]3OC(=O)C(C)=C13)[C@@]1(C)[C@H](CC2)C(C)(C)CC[C@@H]1O | 3.58 | 8.6 | – | – | –
7 | C=C1C[C@@]23CC[C@@H]4C(C)(C)C(=O)CC[C@@]4(C)[C@@H]2C[C@@H]1[C@@H](O)[C@H]3O | – | – | inactive | inactive | inactive
8 | CC1(C)C(=O)CC[C@]2(C)[C@@H]1CC[C@@]13CC[C@@H](C[C@H]12)C(=O)C3 | – | – | inactive | inactive | inactive
9 | C=C[C@@]1(C)C=C2CC[C@@H]3[C@@](C)(C=O)[C@H](OC(C)=O)CC[C@@]3(C)[C@@H]2C[C@@H]1O | – | – | inactive | inactive | inactive

Source: ChEMBL document CHEMBL3352335, “Eurifoloids A-R, structurally diverse diterpenoids from Euphorbia neriifolia” (J Nat Prod, 2014)
